# In PubChem BioAssay AID2516 (University of Pittsburgh Molecular Library Screening Center, 2010):
# Some of the results follow. A number with no mark means an inactive call.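 How the source made its calls: active means at least 50% inhibition in the glucose-6-phosphate dehydrogenase coupled counterscreen; inconclusive means no clear call, values can overlap the other calls; inactive means inhibition below 50%.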
# Test system: glucose-6-phosphate dehydrogenase [Leuconostoc mesenteroides]
# Test: Leuconostoc G6PDH inhibition, confirmation, counter-screen for TbHK1 inhibitor project, biochemical, DPI cherry-picked compounds, single concentration (AID 2516)
# Settings: purified G6PDH, NADH absorbance, 1 h; at 10 µM; active compounds read high
# How it was run: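 Test system – purified G6PDH enzyme in a coupled counterscreen format · Quantity – G6PDH enzyme at 0.006 mU/µL final · Also added – 0.2 mM G6P plus 0.6 mM NAD+ · Doses – one dose, 10 µM · Times – 1 h reaction, room temperature · Technique – absorbance after 50 mM EDTA stop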
row,Compound,inhibition [%]
1,CC1(C)CC(=O)C=C(NCCCNC2CCCCC2)C1,2.59
2,O=C(CN1C(=O)C2C3C=CC(C3)C2C1=O)NCCc1ccccc1Cl (centres undefined),-2.31
3,COC(=O)C1CCN(CC(N)=O)CC1,-9.01
4,COc1cccc(/C=N/Nc2ncc(C(F)(F)F)cc2Cl)c1O,-9.42
